# Published values from different studies.
# Lines come from different studies, so protocols differ.
# CDK4 with cyclin D1: Cyclin-dependent kinase 4, with cyclin D1 (CDK4, Homo sapiens, UniProt P11802)
# CDK4 with cyclin D3: Cyclin-dependent kinase 4, with cyclin D3 (CDK4, Homo sapiens, UniProt P11802)
# CDK4: Cyclin-dependent kinase 4 (CDK4, Homo sapiens, UniProt P11802)
SMILES,target,observed,mode,technique,concentration,endpoint,value
Oc1cccc(-c2nc(N3CCOCC3)c3oc4ncccc4c3n2)c1,CDK4 with cyclin D1,cell-free assay,,,0.5 µM,remaining signal,102%
Cc1nccc(COC(=O)N2C[C@@H]3[C@@H](CNC(=O)c4ccc5[nH]nnc5c4)[C@@H]3C2)n1,CDK4 with cyclin D1,cell-free assay,,competition with immobilised ligand,1 µM,remaining binding,90%
CCN(CC)CCNC(=O)c1c(C)[nH]c(/C=C2\C(=O)Nc3ccc(F)cc32)c1C,CDK4 with cyclin D3,cell-free assay,,,0.5 µM,remaining signal,93%
O=C(Nc1cnn(-c2csc(C(=O)NC3COC3)c2)c1)Nc1ccccc1Cl,CDK4 with cyclin D3,enzyme activity,inhibitor,,5 µM,remaining activity,98.2%
O=C(c1ccccc1F)[C@H]1Cc2c(cc([N+](=O)[O-])cc2[N+](=O)[O-])[C@@H](O)[C@@]12C(=O)Nc1ccccc12,CDK4,cell-free assay,inhibitor,TR-FRET,1 µM,inhibition,38.9%
CC(C)(C)c1nc2c(s1)c1nc(N)ncc1c1ccc(NS(=O)(=O)c3c(F)cccc3F)c(F)c12,CDK4 with cyclin D3,enzyme activity,inhibitor,radiometric,1 µM,remaining activity,100%
O=C1NC(=O)c2cc(Nc3ccc(F)cc3)c(Nc3ccc(F)cc3)cc21,CDK4 with cyclin D1,cell-free assay,,,0.5 µM,remaining signal,101%
CC1CCCN1c1nccc(-c2cnn3ncccc23)n1 (stereo not drawn),CDK4 with cyclin D1,binding,,,1 µM,remaining binding,100%
Cc1cnc(NC2CCOCC2)nc1-n1cnc(C(=O)NC(CN)c2cc(F)cc(Cl)c2)c1 (stereo not drawn),CDK4 with cyclin D3,enzyme activity,inhibitor,radiometric,1 µM,remaining activity,6%
CN1CC(Oc2cnc(C#N)cc2-c2ccn3nc(NC(=O)C4CC4)cc3c2)C1,CDK4 with cyclin D3,enzyme activity,inhibitor,,1 µM,inhibition,-9%
CC(=O)N1CCC(c2ccc(C(=O)NC(=N)N)cc2C(F)(F)F)CC1,CDK4,cell-free assay,,competition with immobilised ligand,1 µM,remaining binding,100%
O=C(c1ccccc1)[C@H]1Cc2c(cc([N+](=O)[O-])cc2[N+](=O)[O-])[C@H](O)[C@]12C(=O)Nc1ccccc12,CDK4,cell-free assay,inhibitor,TR-FRET,1 µM,inhibition,30.8%
CC1=C(C#N)C(c2ccc3c(c2)c(NC(=O)c2ccccc2C)nn3C)C(C#N)=C(C)N1,CDK4 with cyclin D3,cell-free assay,,competition with immobilised ligand,1 µM,remaining binding,79%
F[C@@H]1CCN(c2nccc(-c3cnn4ncccc34)n2)C1,CDK4 with cyclin D1,binding,,,1 µM,remaining binding,100%
COc1cccc(CNC(=O)c2nc3scc(COCc4ccc(C(=O)O)cc4)c3c(=O)[nH]2)c1,CDK4 with cyclin D3,cell-free assay,,competition with immobilised ligand,1 µM,remaining binding,91.1%
COc1ccc(C(=O)[C@H]2Cc3c(cc([N+](=O)[O-])cc3[N+](=O)[O-])[C@@H](O)[C@@]23C(=O)Nc2ccccc23)cc1,CDK4,cell-free assay,inhibitor,TR-FRET,1 µM,inhibition,39.3%
CNC(=O)c1ccc(Nc2ncc(C(F)(F)F)c(NCc3nccnc3N(C)S(C)(=O)=O)n2)cc1,CDK4 with cyclin D1,cell-free assay,,competition with immobilised ligand,0.1 µM,remaining binding,100%
CN(CCCC(F)(F)F)c1nccc(-c2cnn3ncccc23)n1,CDK4 with cyclin D3,binding,,,1 µM,remaining binding,100%
